In ChEMBL document CHEMBL5230083, “Novel 2, 5-diketopiperazine derivatives as potent selective histone deacetylase 6 inhibitors: Rational design, synthesis and antiproliferative activity” (Eur J Med Chem, 2020):
pIC50: −log10 of the molar value. Structures can show the parent of a compound that is named as a salt. Activity calls are given as the source filed them. No cut-off for these calls is given here. Square brackets hold non-standard residues; d marks the D form. Peptide text beside a SMILES is read from it. * marks the point of attachment. Asu = N[C@@H](CCCCCC(=O)O)C(=O)O; X1 = CC(=O)[C@H](Cc1cnc[nH]1)N*; NHOH = ON*

Assays:
[1] = target: Histone deacetylase 1 (Homo sapiens, UniProt Q13547); experiment: Inhibition of HDAC1 (unknown origin) using Fluor de lys as substrate by fluorescence based analysis
Chain of Histone deacetylase 1 (Q13547 whole entry): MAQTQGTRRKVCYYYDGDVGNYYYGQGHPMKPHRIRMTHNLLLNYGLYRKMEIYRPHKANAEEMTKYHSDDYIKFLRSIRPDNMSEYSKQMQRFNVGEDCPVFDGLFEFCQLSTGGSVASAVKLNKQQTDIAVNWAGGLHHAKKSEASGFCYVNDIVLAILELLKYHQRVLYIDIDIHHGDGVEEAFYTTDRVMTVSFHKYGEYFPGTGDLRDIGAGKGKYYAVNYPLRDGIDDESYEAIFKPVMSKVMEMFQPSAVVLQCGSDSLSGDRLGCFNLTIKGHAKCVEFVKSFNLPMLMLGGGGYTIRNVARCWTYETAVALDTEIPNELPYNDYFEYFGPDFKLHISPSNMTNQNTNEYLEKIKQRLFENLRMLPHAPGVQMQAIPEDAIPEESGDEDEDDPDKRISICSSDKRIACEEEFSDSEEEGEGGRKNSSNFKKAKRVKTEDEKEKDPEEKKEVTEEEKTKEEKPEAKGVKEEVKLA

[2] = target: T1, Protein deacetylase HDAC6 (Homo sapiens, UniProt Q9UBN7); experiment: Inhibition of HDAC6 (unknown origin) using Fluor de lys as substrate by fluorescence based analysis
T1 sequence (Q9UBN7 whole entry): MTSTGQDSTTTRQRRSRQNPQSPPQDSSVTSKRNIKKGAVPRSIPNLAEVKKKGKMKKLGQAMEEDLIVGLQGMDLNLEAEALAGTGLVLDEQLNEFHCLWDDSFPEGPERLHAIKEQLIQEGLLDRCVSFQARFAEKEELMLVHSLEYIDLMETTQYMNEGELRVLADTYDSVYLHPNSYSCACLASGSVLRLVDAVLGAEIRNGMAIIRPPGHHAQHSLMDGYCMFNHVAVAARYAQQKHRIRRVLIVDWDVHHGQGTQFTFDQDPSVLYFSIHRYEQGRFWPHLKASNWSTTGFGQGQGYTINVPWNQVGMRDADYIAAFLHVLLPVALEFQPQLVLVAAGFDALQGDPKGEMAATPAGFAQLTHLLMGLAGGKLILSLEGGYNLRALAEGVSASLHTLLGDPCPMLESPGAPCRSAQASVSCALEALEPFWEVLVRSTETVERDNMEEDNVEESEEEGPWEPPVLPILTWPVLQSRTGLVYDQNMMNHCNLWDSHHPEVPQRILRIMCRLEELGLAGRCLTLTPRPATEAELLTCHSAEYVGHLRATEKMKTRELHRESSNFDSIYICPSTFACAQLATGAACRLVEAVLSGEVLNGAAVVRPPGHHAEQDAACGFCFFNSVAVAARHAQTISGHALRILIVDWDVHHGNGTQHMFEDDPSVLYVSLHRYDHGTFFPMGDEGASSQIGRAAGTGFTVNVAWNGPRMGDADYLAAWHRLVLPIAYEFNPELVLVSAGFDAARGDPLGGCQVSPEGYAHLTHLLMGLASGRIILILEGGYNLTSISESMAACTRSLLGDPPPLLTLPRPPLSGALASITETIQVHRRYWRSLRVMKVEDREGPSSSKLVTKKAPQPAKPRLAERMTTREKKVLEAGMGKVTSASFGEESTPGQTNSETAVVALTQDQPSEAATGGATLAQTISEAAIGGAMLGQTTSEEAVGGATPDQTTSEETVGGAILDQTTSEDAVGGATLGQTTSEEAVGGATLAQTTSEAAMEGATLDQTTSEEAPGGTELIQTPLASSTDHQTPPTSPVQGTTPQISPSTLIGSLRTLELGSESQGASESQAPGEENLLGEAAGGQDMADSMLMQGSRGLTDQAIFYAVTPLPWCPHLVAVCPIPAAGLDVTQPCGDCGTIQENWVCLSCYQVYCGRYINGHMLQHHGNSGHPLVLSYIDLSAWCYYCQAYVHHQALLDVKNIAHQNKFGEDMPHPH

[3] = organism: Homo sapiens; experiment: Selectivity index, ratio of IC50 for inhibition of HDAC1 (unknown origin) to IC50 for inhibition of HDAC6 (unknown origin)
Summary of the method: (§1)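 Ratio of IC50 values, each from a Fluor de Lys fluorogenic HDAC assay run in duplicate.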

[4] = target: T2, Histone deacetylase 8 (Homo sapiens, UniProt Q9BY41); experiment: (§2) Inhibition of HDAC8 (unknown origin) using Fluor de lys as substrate by fluorescence based analysis
T2 sequence (Q9BY41 whole entry): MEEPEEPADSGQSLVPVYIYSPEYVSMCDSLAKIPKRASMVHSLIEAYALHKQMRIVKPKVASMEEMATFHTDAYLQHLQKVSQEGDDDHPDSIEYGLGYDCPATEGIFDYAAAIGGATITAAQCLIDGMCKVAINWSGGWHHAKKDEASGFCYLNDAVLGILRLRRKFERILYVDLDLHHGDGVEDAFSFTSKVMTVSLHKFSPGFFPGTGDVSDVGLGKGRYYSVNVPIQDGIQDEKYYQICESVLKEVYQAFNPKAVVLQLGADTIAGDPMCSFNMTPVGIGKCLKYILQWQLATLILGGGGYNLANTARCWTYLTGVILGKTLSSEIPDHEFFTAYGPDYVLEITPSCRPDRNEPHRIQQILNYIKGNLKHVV

[5] = organism: Homo sapiens; experiment: Selectivity index, ratio of IC50 for inhibition of HDAC8 (unknown origin) to IC50 for inhibition of HDAC6 (unknown origin); summary of the method: as §1
[6] = Inhibition of full length HDAC1/MTA1 (162 to 354 residues) (unknown origin) transfected in HEK293F cells using BOC-Lys-AMC as substrate incubated for 30 mins by fluorescence based analysis; parameters: species or system Homo sapiens
[7] = test system: A549; experiment: Antiproliferative activity against human A549 cells assessed as inhibition of cell growth incubated for 72 hrs by alamar blue assay; format: functional, cell-based; conditions: A549, 72 h
Summary of the method: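 Cells grown in IMDM with 20% FBS and penicillin/streptomycin at 37 °C, 5% CO2. Compound added to plated cells for 72 h. Alamar blue (1 mM solution) then added for 5–6 h, and fluorescence read at 530/590 nm. IC50 derived for single-agent treatment.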

[8] = test system: A549; experiment: Antiproliferative activity against human A549 cells assessed as inhibition of cell growth incubated for 72 hrs in presence of (R)-4-((3,4-dibenzyl-2,5-dioxopiperazin-1-yl)methyl)-N-hydroxybenzamide by alamar blue assay; format: functional, cell-based; conditions: A549, 72 h
Summary of the method: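 Alamar blue assay in IMDM/20% FBS at 37 °C, 5% CO2. Cells were exposed to the two agents together for 72 h, with 5–6 h Alamar blue and fluorescence at 530/590 nm. IC50 in combination was determined. CI50 = IC50Ac/IC50As + IC50Bc/IC50Bs, comparing combination with single-agent IC50s.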

[9] = target: Histone deacetylase 8 (Homo sapiens) (UniProt Q9BY41); experiment: as §2
[10] = Cytotoxicity against human HS5 cells assessed as inhibition of cell growth incubated for 72 hrs by alamar blue assay; format: toxicity, cell-based
Summary of the method: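 Cells were grown in IMDM with 20% FBS and penicillin/streptomycin at 37 °C in 5% CO2. Drug-treated cells were incubated 72 h. Alamar blue (1 mM solution) was then added for 5–6 h, and fluorescence read at 530/590 nm.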

[11] = test system: RPMI-8226; experiment: cells; format: functional, cell-based; conditions: Homo sapiens, RPMI-8226, 72 h
[12] = test system: U-266; experiment: cells; format: functional, cell-based; conditions: Homo sapiens, U-266, 72 h
[13] = Microsomal stability in human liver microsomes assessed as half life at 0.5 uM prewarmed for 5 mins followed by NADPH addition and measured for 90 mins by LC-MS/MS analysis; format: ADME, Microsome; conditions: time 95 min
Summary of the method: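 Incubation held 0.8 mg/mL human liver microsomes, MgCl2, potassium phosphate buffer pH 7.4 and 0.5 μM compound. After 5 min prewarming at 37 °C, NADPH started the reaction.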

SMILES | pIC50 [1] | pIC50 [2] | Ratio IC50 [3] | pIC50 [4] | Ratio IC50 [5] | pIC50 [11] | pIC50 [12] | further results
COc1cccc(CN2C(=O)CN(Cc3ccc(C(=O)NO)cc3)C(=O)[C@H]2Cc2ccccc2)c1 | 5.09 | 7.86 | 591 | 6.77 | 12 | – | – | –
CC(=O)[C@H](Cc1cnc[nH]1)NC(=O)[C@H](CCCN=C(N)N)NC(=O)[C@H](CCCCCC(=O)NO)NC(=O)CNC(=O)CN (H-GG[Asu](NHOH)R-X1) | – | – | – | – | – | – | – | pIC50 [6]: 6.47
COc1cccc2c1C(=O)c1c(O)c3c(c(O)c1C2=O)C[C@@](O)(C(=O)CO)C[C@@H]3O[C@H]1C[C@H](N)[C@H](O)[C@H](C)O1 [DOXORUBICIN HYDROCHLORIDE] | – | – | – | – | – | – | – | pIC50 [7]: 6.59; pIC50 [8]: 6.82
CN1C(=O)CN(Cc2ccc(C(=O)NO)cc2)C(=O)C1Cc1ccccc1 (racemic) | – | 7.78 | – | – | – | – | – | –
O=C1CN(Cc2cccc(C(=O)NO)c2)C(=O)[C@H](Cc2ccccc2)N1 | – | 5.38 | – | – | – | – | – | inhibition [1]: inactive; inhibition [9]: inactive
O=C(NO)c1ccc(CN2CC(=O)N(Cc3ccc(Cl)cc3)[C@H](Cc3ccccc3)C2=O)cc1 | 5.04 | 7.93 | 786 | 6.89 | 11 | – | – | –
O=C(NO)c1ccc(CN2CC(=O)N(Cc3cccc(Cl)c3)[C@H](Cc3ccccc3)C2=O)cc1 | 5.07 | 7.98 | 838 | 6.82 | 14 | 4.87 | 4.64 | IC50 at 72 hrs [10]: > 100 µM
O=C(NO)c1ccc(CC(=O)N(CCO)c2ccccc2)cc1 | 5.75 | – | – | 5.70 | – | – | – | –
O=C1CN(Cc2ccc(C(=O)NO)cc2)C(=O)[C@@H](Cc2ccccc2)N1 | 5.08 | 8.06 | 959 | 7.51 | 4 | 4.26 | 4.06 | IC50 at 72 hrs [10]: > 100 µM

Further lines, with some results ahead:

pIC50 [1] | pIC50 [2] | Ratio IC50 [3] | pIC50 [4] | Ratio IC50 [5] | pIC50 [11] | pIC50 [12] | SMILES | further results
5.14 | 7.76 | 411 | 7.81 | 0.9 | – | – | O=C1CN(Cc2ccc(C(=O)NO)cc2)C(=O)[C@H](Cc2ccccc2)N1 | –
5.19 | 8.18 | – | 6.95 | – | – | – | O=C1CN(Cc2ccc(C(=O)NO)cc2)C(=O)[C@H](Cc2c[nH]c3ccccc23)N1 | –
5.08 | 8.00 | 823 | 6.79 | 16 | 4.92 | 4.63 | O=C(NO)c1ccc(CN2CC(=O)N(Cc3ccccc3Cl)[C@H](Cc3ccccc3)C2=O)cc1 | IC50 at 72 hrs [10]: > 100 µM; half-life at 0.5 µM [13]: 10.1 h
– | – | – | – | – | 5.03 | < 4.00 | O=C(CCCCCCNC(=O)c1cnc(N(c2ccccc2)c2ccccc2)nc1)NO [RICOLINOSTAT] | half-life at 0.5 µM [13]: 7.5 h
